Experimental data taken from ChEMBL document CHEMBL1141340, “Protein phosphatase inhibitors isolated from Spongia irregularis collected in Papua New Guinea” (J Nat Prod, 2007).
Active and inactive are the calls of the source. The calls are words filed in the database; no cut-off is given here.

Key:
[1] = Inhibition of PP1c
In short: (§1)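 Enzyme source was purified catalytic subunits of protein phosphatases PP-1 and PP-2A. Results are reported as IC50.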

[2] = Inhibition of PP2A; in short: as §1
[3] = Inhibition of calcineurin

| Compound | IC50 [1] [µM] | IC50 [2] [µM] | IC50 [3] [µM] | Activity [3] |
| --- | --- | --- | --- | --- |
| C[C@@H]1CC[C@@H]2C(=CCCC2(C)C)[C@]1(C)CCC(CCCc1ccoc1)COS(=O)(=O)O (stereo partly specified) | 64 | 140 | 69 | – |
| C[C@@H]1CC[C@@H]2C(=CCCC2(C)C)[C@]1(C)CCC(CCCc1ccoc1)COP(=O)(O)O (stereo partly specified) | 36 | – | 230 | – |
| CC1=CCCC(C)(C)C1CC/C(C)=C/CCC(CCCc1ccoc1)COP(O)(O)=S (stereo unspecified) | – | – | 70 | – |
| CC1=CCCC(C)(C)C1CC/C(C)=C/CCC(CO)CCCc1ccoc1 (stereo unspecified) | – | – | – | inactive |

Second part, the compound after the results:

| IC50 [1] [µM] | IC50 [2] [µM] | IC50 [3] [µM] | Activity [3] | Compound |
| --- | --- | --- | --- | --- |
| – | – | 59 | – | CC(C)CCN1CC=C(CCCC(CC[C@@]2(C)C3=CCCC(C)(C)[C@@H]3CC[C@H]2C)COS(=O)(=O)O)C1=O (stereo partly specified) [IREGULARASULFATE] |
| 71 | 130 | 66 | – | CC1=CCCC(C)(C)C1CC/C(C)=C/CCC(CCCc1ccoc1)COS(=O)(=O)O (stereo unspecified) [HIPPOSULFATE C] |
